According to ChEMBL document CHEMBL1150059, “Antifungal activity of meridine, a natural product from the marine sponge Corticium sp” (J Nat Prod, 1992):
In brackets after ≈: the same amount, converted by molar mass. Activity calls are given as the source filed them. No cut-off for these calls is given here.

Assays:
[1] = system: Candida albicans; assay: Antifungal activity against Candida albicans 44506 assessed as inhibition of U-14C-acetate incorporation into TCA precipitable material after 1 hr; format: functional, organism-based; details: Candida albicans, 44506, 1 h
Summary of the method: (§1)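 Candida grown overnight in YNBG to mid-log phase, washed with saline, and resuspended in YNB lacking the precursor under study. Compound preincubated 30 min at 37°. 14C-labelled acetate, adenine, glucose or leucine (per line) then added, with incorporation followed 60 min (linear). Stopped with ice-cold TCA, 5% final. IC50 is the concentration giving 50% inhibition versus control.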

[2] = system: Candida albicans; assay: Antifungal activity against Candida albicans 44506 assessed as inhibition of U-14C-adenine incorporation into TCA precipitable material after 1 hr; format: functional, organism-based; details: Candida albicans, 44506, 1 h; summary of the method: as §1
[3] = system: Candida albicans; assay: Antifungal activity against Candida albicans 44506 assessed as inhibition of U-14C-glucose incorporation into TCA precipitable material after 1 hr; format: functional, organism-based; details: Candida albicans, 44506, 1 h; summary of the method: as §1
[4] = system: Candida albicans; assay: Antifungal activity against Candida albicans 44506 assessed as inhibition of U-14C-leucine incorporation into TCA precipitable material after 1 hr; format: functional, organism-based; details: Candida albicans, 44506, 1 h; summary of the method: as §1
[5] = system: Candida albicans; assay: Antifungal activity against Candida albicans 44506 in Sabouraud dextrose broth after 18 to 24 hrs by twofold broth dilution method; format: functional
Summary of the method: (§2)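 Inoculum 10^3 cells/ml, incubated 18–24 h at 37°. MIC read visually as the lowest concentration with complete growth inhibition. Average of triplicates.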

[6] = system: Candida albicans; assay: Antifungal activity against Candida albicans 44506 in RPMI-1640 medium after 18 to 24 hrs by twofold broth dilution method; format: functional
Summary of the method: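 Twofold broth microdilution in RPMI-1640 (pH 7.2, unbuffered), inoculum 10^3 cells/ml. Incubated 18–24 h at 37° under 5% CO2. MIC read visually as the lowest concentration giving complete growth inhibition. Average of triplicates.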

[7] = system: Escherichia coli; assay: Antibacterial activity against Escherichia coli HBOI 001 after 18 to 24 hrs by twofold broth dilution method; format: functional, organism-based
Summary of the method: (§3)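 Twofold serial dilutions in Mueller-Hinton broth supplemented with Mg2+ and Ca2+. Inoculum 10^3 cells/ml, with cell density counted by hemocytometer. Incubated 18–24 h at 37°. MIC is the lowest concentration giving complete visual inhibition of growth. Triplicate determinations, reported as the average.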

[8] = system: Candida albicans; assay: Antifungal activity against Candida albicans 44506 in RPMI-1640 medium after 24 to 48 hrs; format: functional
Summary of the method: (§4)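 MFC taken from the broth MIC plates: wells resuspended, and 1 µl streaked onto Sabouraud dextrose agar (Candida) or Emmon's SDA (Cryptococcus). Scored after 24–48 h at 37°. MFC is the lowest concentration killing 99% of the inoculum. Average of triplicates.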

[9] = system: Scopulariopsis brevicaulis; assay: Antifungal activity against Scopulariopsis brevicaulis 36840 after 18 to 24 hrs by twofold broth dilution method; format: functional
[10] = system: Candida albicans; assay: Antifungal activity against Candida albicans 44506 in RPMI-1640 medium after 7 days in pH 6 buffer by agar dilution method; format: functional; details: Candida albicans, 44506, 168 h
[11] = system: Nannizzia gypsea; assay: Antifungal activity against Microsporum gypseum 42960 after 18 to 24 hrs by twofold broth dilution method; format: functional
[12] = system: Bacillus subtilis; assay: Antibacterial activity against Bacillus subtilis 6633 after 18 to 24 hrs by twofold broth dilution method; format: functional; summary of the method: as §3
[13] = system: Candida albicans; assay: Antifungal activity against Candida albicans 44506 in YNBG medium after 7 days in pH 6 buffer by agar dilution method; format: functional; details: Candida albicans, 44506, 168 h
[14] = system: Candida albicans; assay: Antifungal activity against Candida albicans 44506 in YNBG medium of pH 5.4 after 7 days by agar dilution method; format: functional; details: Candida albicans, 44506, 168 h
[15] = system: Cryptococcus neoformans; assay: Antifungal activity against Cryptococcus neoformans 32045 after 24 to 48 hrs; format: functional; summary of the method: as §4
[16] = system: Candida albicans; assay: Antifungal activity against Candida albicans 44506 in RPMI-1640 medium after 7 days in pH 4 buffer by agar dilution method; format: functional; details: Candida albicans, 44506, 168 h
[17] = system: Candida albicans; assay: Antifungal activity against Candida albicans 44506 in RPMI-1640 medium of pH 7.2 after 7 days by agar dilution method; format: functional; details: Candida albicans, 44506, 168 h
[18] = system: Candida albicans; assay: Antifungal activity against Candida albicans 44506 in Sabouraud dextrose broth after 24 to 48 hrs; format: functional; summary of the method: as §4
[19] = system: Candida albicans; assay: Antifungal activity against Candida albicans 44506 in YNBG medium after 7 days in pH 4 buffer by agar dilution method; format: functional; details: Candida albicans, 44506, 168 h
[20] = system: Sporothrix schenckii; assay: Antifungal activity against Sporothrix schenckii 14284 after 18 to 24 hrs by twofold broth dilution method; format: functional
[21] = system: Candida albicans; assay: Antifungal activity against Candida albicans 44506 in YNBG medium after 18 to 24 hrs by twofold broth dilution method; format: functional; summary of the method: as §2
[22] = system: Candida albicans; assay: Antifungal activity against Candida albicans 44506 in RPMI-1640 medium after 7 days in pH 8 buffer by agar dilution method; format: functional; details: Candida albicans, 44506, 168 h
[23] = system: Candida albicans; assay: Antifungal activity against Candida albicans 44506 in YNBG medium after 7 days in pH 5 buffer by agar dilution method; format: functional; details: Candida albicans, 44506, 168 h
[24] = system: Trichophyton mentagrophytes; assay: Antifungal activity against Trichophyton mentagrophytes 9533 after 18 to 24 hrs by twofold broth dilution method; format: functional
[25] = system: Pseudomonas aeruginosa; assay: Antibacterial activity against Pseudomonas aeruginosa 27853 after 18 to 24 hrs by twofold broth dilution method; format: functional, organism-based; summary of the method: as §3
[26] = system: Cryptococcus neoformans; assay: Antifungal activity against Cryptococcus neoformans 32045 after 48 hrs by twofold broth dilution method; format: functional; details: Cryptococcus neoformans, 32045, 48 h
Summary of the method: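 Broth microdilution with twofold compound dilutions and an inoculum of 10^3 cells/ml. Incubated 48 h at 37°. MIC is the visually read lowest concentration completely inhibiting growth. Triplicate average.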

[27] = system: Candida albicans; assay: Antifungal activity against Candida albicans 44506 in YNBG medium after 7 days in pH 8 buffer by agar dilution method; format: functional; details: Candida albicans, 44506, 168 h
[28] = system: Epidermophyton floccosum; assay: Antifungal activity against Epidermophyton floccosum 25066 after 18 to 24 hrs by twofold broth dilution method; format: functional
[29] = system: Candida albicans; assay: Antifungal activity against Candida albicans 44506 in RPMI-1640 medium after 7 days in pH 5 buffer by agar dilution method; format: functional; details: Candida albicans, 44506, 168 h
[30] = system: Candida albicans; assay: Antifungal activity against Candida albicans 44506 in YNBG medium after 7 days in pH 7 buffer by agar dilution method; format: functional; details: Candida albicans, 44506, 168 h
[31] = system: Candida albicans; assay: Antifungal activity against Candida albicans 44506 in RPMI-1640 medium after 7 days in pH 7 buffer by agar dilution method; format: functional; details: Candida albicans, 44506, 168 h
[32] = system: Trichosporon beigelii; assay: Antifungal activity against Trichosporon beigelii 28592 after 18 to 24 hrs by twofold broth dilution method; format: functional

Nc1nc(=O)[nH]cc1F [FLUCYTOSINE]
IC50 [1]: > 100 µg/mL
IC50 [2]: 6 µg/mL (≈ 46.5 µM)
IC50 [3]: > 100 µg/mL
IC50 [4]: > 100 µg/mL

CC(=O)N1CCN(c2ccc(OCC3COC(Cn4ccnc4)(c4ccc(Cl)cc4Cl)O3)cc2)CC1 (centres undefined) [KETOCONAZOLE]
MIC [5]: 0.062 µg/mL (≈ 0.117 µM)
MIC [6]: 0.008 µg/mL (≈ 0.0151 µM)

O=C1c2nccc(O)c2-c2nc3ccccc3c3ccnc1c23 [MERIDINE]
IC50 [1]: > 100 µg/mL
Activity [7]: inactive
MFC [8]: 0.2 µg/mL (≈ 0.668 µM)
MIC [9]: > 25 µg/mL
MIC [10]: 0.31 µg/mL (≈ 1.04 µM)
MIC [11]: 25 µg/mL (≈ 83.5 µM)
MIC [12]: 3.1 µg/mL (≈ 10.4 µM)
MIC [13]: 1.2 µg/mL (≈ 4.01 µM)
MIC [14]: 2.5 µg/mL (≈ 8.35 µM)
MFC [15]: 6.2 µg/mL (≈ 20.7 µM)
MIC [16]: 0.62 µg/mL (≈ 2.07 µM)
IC50 [2]: 1 µg/mL (≈ 3.34 µM)
MIC [17]: 0.31 µg/mL (≈ 1.04 µM)
MFC [18]: 3.1 µg/mL (≈ 10.4 µM)
MIC [19]: 2.5 µg/mL (≈ 8.35 µM)
MIC [20]: > 25 µg/mL
MIC [21]: 2.5 µg/mL (≈ 8.35 µM)
IC50 [3]: > 100 µg/mL
MIC [22]: 0.31 µg/mL (≈ 1.04 µM)
MIC [23]: 2.5 µg/mL (≈ 8.35 µM)
MIC [24]: 6.2 µg/mL (≈ 20.7 µM)
Activity [25]: inactive
MIC [26]: 0.8 µg/mL (≈ 2.67 µM)
MIC [5]: 3.1 µg/mL (≈ 10.4 µM)
MIC [27]: 1.2 µg/mL (≈ 4.01 µM)
MIC [28]: 1.6 µg/mL (≈ 5.35 µM)
MIC [29]: 0.62 µg/mL (≈ 2.07 µM)
MIC [30]: 1.2 µg/mL (≈ 4.01 µM)
MIC [6]: 0.2 µg/mL (≈ 0.668 µM)
MIC [31]: 0.31 µg/mL (≈ 1.04 µM)
IC50 [4]: 50 µg/mL (≈ 167 µM)
MIC [32]: > 25 µg/mL

CN(CC[C@H](N)CC(=O)N[C@H]1C=C[C@H](n2ccc(N)nc2=O)O[C@@H]1C(=O)O)C(=N)N [BLASTICIDIN_S]
IC50 [1]: > 100 µg/mL
IC50 [2]: > 100 µg/mL
IC50 [3]: > 100 µg/mL
IC50 [4]: 6 µg/mL (≈ 14.2 µM)

Clc1ccc(COC(Cn2ccnc2)c2ccc(Cl)cc2Cl)c(Cl)c1 (centres undefined) [MICONAZOLE]
MIC [5]: 25 µg/mL (≈ 60.1 µM)
MIC [6]: 0.03 µg/mL (≈ 0.0721 µM)
